The values below come from ChEMBL document CHEMBL1128719, “The synthesis, structure-activity, and structure-side effect relationships of a series of 8-alkoxy- and 5-amino-8-alkoxyquinolone antibacterial agents” (J Med Chem, 1995).

The subject of data set [1] is Cutibacterium acnes. The data set is described as follows: In vitro antibacterial activity was tested for Propion acnes PA5-1. Type of data set: functional. A digest of the protocol:
(§1)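 Microtitration (microdilution) MIC determination in μg/mL against a panel of Gram-positive, Gram-negative and anaerobic organisms. Values come from duplicate or triplicate experiments and are stated accurate to ±50%.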

Data set [2] concerns Bacteroides fragilis. The data set can be described thus: In vitro antibacterial activity against Bacteroides fragilis BFA. Type of data set: functional. A digest of the protocol:
as §1

Data set [3] has as its system Clostridioides difficile. The data set can be described thus: In vitro antibacterial activity was tested for Clostridium diff CD1-1. The class given is functional.
The test system of data set [4] is Peptoniphilus asaccharolyticus. The data set is described as follows: In vitro antibacterial activity was tested for Pepto asac PA 3-1. The class given is functional. A digest of the protocol:
as §1

The species entered for data set [5] is Mus musculus. The data set can be described thus: Phototoxic skin reaction in depilated female CD-1 mice. Type of data set: toxicity, organism-based. As to conditions: in vivo. A digest of the protocol: (§2)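 Female CD-1 mice, depilated, given a single oral or subcutaneous dose. UVA (320–400 nm) exposure for 3 h, starting 1 h post-dose. Initial doses were 30, 100 and 300 mg/kg. PTD50 (dose giving phototoxic skin reaction in 50% of mice) derived by probit method. First day of positive reaction and no-effect dose taken from raw data.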

For data set [6], the species on record is Mus musculus. The data set can be described thus: Phototoxic skin reaction in depilated female CD-1 mice. The class given is functional. A digest of the protocol:
as §2

The subject of data set [7] is Clostridium perfringens. The data set is described as follows: In vitro antibacterial activity against Clostridium perfringens CP 3-1. The class given is functional.
Data set [8] has as its system Staphylococcus aureus. The data set can be described thus: In vitro antibacterial activity was tested for Staphylococcus aureus UC-76. The class given is functional. The gist of the method:
as §1

For data set [9], the system named is Providencia rettgeri. The data set is described as follows: In vitro antibacterial activity was tested for Providencia rettgeri H1771. The class given is functional. A digest of the protocol:
as §1

Data set [10] has as its system Streptococcus pyogenes. The data set is described as follows: In vitro antibacterial activity was tested for Streptococcus pyogenes C203. The class given is functional. A digest of the protocol:
as §1

Data set [11] concerns Streptococcus pneumoniae. The data set is described as follows: In vitro antibacterial activity was tested for Streptococcus pneumoniae SV-1. The class given is functional. A digest of the protocol: as §1
In data set [12] the test system is Escherichia coli. The data set is described as follows: In vitro antibacterial activity was tested for Escherichia coli H560. The class given is functional. A digest of the protocol:
as §1

The test system of data set [13] is Klebsiella pneumoniae. The data set can be described thus: In vitro antibacterial activity was tested for Klebsiella pneumoniae MGH-2. The class given is functional. The gist of the method:
as §1

For data set [14], the system named is Enterococcus faecalis. The data set is described as follows: In vitro antibacterial activity was tested for Streptococcus faecalis MGH-2. Type of data set: functional. The gist of the method:
as §1

The test system of data set [15] is Staphylococcus aureus. The data set can be described thus: In vitro antibacterial activity was tested for Staphylococcus aureus H228. Type of data set: functional. The gist of the method: as §1
Data set [16] concerns Pseudomonas aeruginosa. The data set is described as follows: In vitro antibacterial activity was tested for Pseudomonas aeruginosa UI-18. Type of data set: functional. The gist of the method:
as §1

The subject of data set [17] is Escherichia coli. The data set can be described thus: In vitro antibacterial activity was tested for Escherichia coli Vogel. The class given is functional. The gist of the method: as §1
Data set [18] concerns Enterobacter cloacae. The data set can be described thus: In vitro antibacterial activity was tested for Enterobacter cloacae HA2646. Type of data set: functional.
For data set [19], the system named is V79. The data set can be described thus: Clonogenic cytotoxicity against Chinese hamster V-79 cells. The class given is functional, cell-based. Particulars: Cricetulus griseus.

SMILES strings stand for the structures. Converted amounts (≈) assume the structure as drawn.

As a reminder, the MIC is the lowest concentration that inhibits growth of the organism. As to `NC1CCCN(c2c(F)cc3c(=O)c(C(=O)O)cn(C4CC4)c3c2F)C1` (stereo not given), the minimum inhibitory concentration (MIC) came to 0.4 µg/mL (≈ 1.1 µM) in [1]; 1.6 µg/mL (≈ 4.4 µM) in data set [2]; 1.6 µg/mL (≈ 4.4 µM) in data set [3]; 1.6 µg/mL (≈ 4.4 µM) in data set [4]; 0.2 µg/mL (≈ 0.55 µM) in data set [7]. The compound further displayed a PTD50 in data set [5] of 55 mg. The same compound had a No effect dose in [6] of 30 mg.
With `COc1c(N2CCC(C)(CN)C2)c(F)cc2c(=O)c(C(=O)O)cn(C3CC3)c12` (stereo not given), the MIC turned out to be 0.006 µg/mL (≈ 0.0154 µM) in data set [8]; 0.4 µg/mL (≈ 1.03 µM) in [1]; 0.4 µg/mL (≈ 1.03 µM) in data set [2]; 0.4 µg/mL (≈ 1.03 µM) in data set [9]; 0.013 µg/mL (≈ 0.0334 µM) in data set [10]; 0.8 µg/mL (≈ 2.05 µM) in data set [3]. For the same compound, the MIC in data set [4] was 0.8 µg/mL (≈ 2.05 µM); in data set [11], 0.013 µg/mL (≈ 0.0334 µM); in data set [12], 0.05 µg/mL (≈ 0.128 µM); in [13] it was 0.2 µg/mL (≈ 0.514 µM); in data set [14], 0.025 µg/mL (≈ 0.0642 µM); in data set [15] it was 0.025 µg/mL (≈ 0.0642 µM). For the same compound, the MIC in data set [16] was determined as 1.6 µg/mL (≈ 4.11 µM); in data set [17] it was 0.1 µg/mL (≈ 0.257 µM); in data set [7], 0.2 µg/mL (≈ 0.514 µM); in data set [18], 0.1 µg/mL (≈ 0.257 µM). The same compound gave a PTD50 in data set [5] of more than 100 mg. The compound further returned a No effect dose in data set [6] of 100 mg.
Broadly, the IC50 is the midpoint of a concentration-inhibition curve. The low end stands for inhibition by little substance, the high end for a need for much substance. `NC1CCCN(c2cc3c(cc2F)c(=O)c(C(=O)O)cn3C2CC2)C1` (stereo not given): the PTD50 in [5] is recorded as more than 100 mg. Moreover, the No effect dose in data set [6] is given as 100 mg. In [19], this compound returned a concentration for half-maximal inhibition (IC50) of 560 µg/mL (≈ 1620 µM).
On to `COc1c(N2CCCC(CN)C2)c(F)c(N)c2c(=O)c(C(=O)O)cn(C3CC3)c12` (stereo not given), for which the MIC came out at 0.006 µg/mL (≈ 0.0148 µM) in data set [8]; 1.6 µg/mL (≈ 3.96 µM) in data set [1]; 3.1 µg/mL (≈ 7.66 µM) in data set [2]; 0.8 µg/mL (≈ 1.98 µM) in data set [9]; 0.025 µg/mL (≈ 0.0618 µM) in data set [10]; 1.6 µg/mL (≈ 3.96 µM) in data set [3]. Further, the MIC is 0.8 µg/mL (≈ 1.98 µM) in data set [4]; 0.025 µg/mL (≈ 0.0618 µM) in data set [11]; 0.1 µg/mL (≈ 0.247 µM) in data set [12]; 0.4 µg/mL (≈ 0.989 µM) in [13]; 0.025 µg/mL (≈ 0.0618 µM) in data set [14]; 0.05 µg/mL (≈ 0.124 µM) in [15]. The minimum inhibitory concentration (MIC) in data set [16] was 3.1 µg/mL (≈ 7.66 µM); in data set [17] it was 0.1 µg/mL (≈ 0.247 µM); in data set [7] it was 0.2 µg/mL (≈ 0.495 µM); in data set [18], 0.2 µg/mL (≈ 0.495 µM). This compound also yielded an IC50 in data set [19] of 140 µg/mL (≈ 346 µM).
As for `COc1c(N2CCC(C)(CN)C2)c(F)c(N)c2c(=O)c(C(=O)O)cn(C3CC3)c12` (stereo not given), the MIC in [8] turned out to be 0.006 µg/mL (≈ 0.0148 µM); in [1], 1.6 µg/mL (≈ 3.96 µM); in [2], 1.6 µg/mL (≈ 3.96 µM); in data set [9] it was 0.8 µg/mL (≈ 1.98 µM); in [10], 0.025 µg/mL (≈ 0.0618 µM); in data set [3] it was 1.6 µg/mL (≈ 3.96 µM). The MIC in data set [4] came to 0.8 µg/mL (≈ 1.98 µM); in data set [11], 0.013 µg/mL (≈ 0.0321 µM); in data set [12], 0.05 µg/mL (≈ 0.124 µM); in data set [13], 0.2 µg/mL (≈ 0.495 µM); in [14], 0.05 µg/mL (≈ 0.124 µM); in [15], 0.025 µg/mL (≈ 0.0618 µM). Besides, the MIC is 3.1 µg/mL (≈ 7.66 µM) in [16], 0.1 µg/mL (≈ 0.247 µM) in data set [17], 0.8 µg/mL (≈ 1.98 µM) in data set [7] and 0.1 µg/mL (≈ 0.247 µM) in data set [18]. The same compound had an IC50 in data set [19] of 140 µg/mL (≈ 346 µM).
Take `O=C(O)c1cn(C2CC2)c2cc(N3CCNCC3)c(F)cc2c1=O` [CIPROFLOXACIN]: the MIC in data set [8] came out at 0.2 µg/mL (≈ 0.604 µM); in data set [1] it was 0.8 µg/mL (≈ 2.41 µM); in [2], 3.1 µg/mL (≈ 9.36 µM); in data set [9], 0.1 µg/mL (≈ 0.302 µM); in data set [10] it was 0.8 µg/mL (≈ 2.41 µM); in data set [4], 1.6 µg/mL (≈ 4.83 µM). In addition, the MIC in data set [11] is 1.6 µg/mL (≈ 4.83 µM); in data set [12] it was 0.025 µg/mL (≈ 0.0754 µM); in data set [13], 0.1 µg/mL (≈ 0.302 µM); in [14], 0.8 µg/mL (≈ 2.41 µM); in [15], 3.1 µg/mL (≈ 9.36 µM); in data set [16], 0.4 µg/mL (≈ 1.21 µM). Besides, in data set [5], the PTD50 is reported as 172 mg. Further, the No effect dose in [6] is on record as 100 mg.
As to `COc1c(N2CC[C@H](N)C2)c(F)cc2c(=O)c(C(=O)O)cn(C3CC3)c12`, the MIC stood at 0.013 µg/mL (≈ 0.036 µM) in [8]; 0.4 µg/mL (≈ 1.11 µM) in [1]; 0.2 µg/mL (≈ 0.553 µM) in data set [2]; 0.1 µg/mL (≈ 0.277 µM) in data set [9]; 0.025 µg/mL (≈ 0.0692 µM) in data set [10]; 0.2 µg/mL (≈ 0.553 µM) in data set [3]. Besides, the MIC in [4] amounted to 0.8 µg/mL (≈ 2.21 µM); in data set [11], 0.025 µg/mL (≈ 0.0692 µM); in [12], 0.025 µg/mL (≈ 0.0692 µM); in data set [13] it was 0.05 µg/mL (≈ 0.138 µM); in data set [14], 0.05 µg/mL (≈ 0.138 µM); in data set [15], 0.05 µg/mL (≈ 0.138 µM). Besides, the MIC in data set [16] was determined as 0.4 µg/mL (≈ 1.11 µM); in [17] it was 0.025 µg/mL (≈ 0.0692 µM); in data set [7], 0.2 µg/mL (≈ 0.553 µM); in data set [18], 0.025 µg/mL (≈ 0.0692 µM). This compound also had a concentration for half-maximal inhibition (IC50) in [19] of 32 µg/mL (≈ 88.6 µM).
As for `CC1(CN)CCN(c2nc3c(cc2F)c(=O)c(C(=O)O)cn3C2CC2)C1` (stereo not given), the MIC turned out to be 1.6 µg/mL (≈ 4.44 µM) in [1]; 6.3 µg/mL (≈ 17.5 µM) in data set [2]; 25 µg/mL (≈ 69.4 µM) in [3]; 1.6 µg/mL (≈ 4.44 µM) in data set [4]; 0.2 µg/mL (≈ 0.555 µM) in [7]. The same compound returned a PTD50 in data set [5] of more than 300 mg. In data set [6], this compound displayed a No effect dose of 300 mg.
